Data: ChEMBL document CHEMBL2062496, “Identification of a sirtuin 3 inhibitor that displays selectivity over sirtuin 1 and 2” (Eur J Med Chem, 2012)
The source made the active and inactive calls. The rule behind the calls is not given here.

Key:
[1] = target: T1, NAD-dependent protein deacetylase sirtuin-1 (Homo sapiens) (UniProt Q96EB6); experiment: Inhibition of human SIRT1 assessed as enzyme activity using Fluor-de-Lys as substrate at 1 mM by fluorometry; parameters: scale not given: the % may be the effect or the level left
T1 sequence (whole entry): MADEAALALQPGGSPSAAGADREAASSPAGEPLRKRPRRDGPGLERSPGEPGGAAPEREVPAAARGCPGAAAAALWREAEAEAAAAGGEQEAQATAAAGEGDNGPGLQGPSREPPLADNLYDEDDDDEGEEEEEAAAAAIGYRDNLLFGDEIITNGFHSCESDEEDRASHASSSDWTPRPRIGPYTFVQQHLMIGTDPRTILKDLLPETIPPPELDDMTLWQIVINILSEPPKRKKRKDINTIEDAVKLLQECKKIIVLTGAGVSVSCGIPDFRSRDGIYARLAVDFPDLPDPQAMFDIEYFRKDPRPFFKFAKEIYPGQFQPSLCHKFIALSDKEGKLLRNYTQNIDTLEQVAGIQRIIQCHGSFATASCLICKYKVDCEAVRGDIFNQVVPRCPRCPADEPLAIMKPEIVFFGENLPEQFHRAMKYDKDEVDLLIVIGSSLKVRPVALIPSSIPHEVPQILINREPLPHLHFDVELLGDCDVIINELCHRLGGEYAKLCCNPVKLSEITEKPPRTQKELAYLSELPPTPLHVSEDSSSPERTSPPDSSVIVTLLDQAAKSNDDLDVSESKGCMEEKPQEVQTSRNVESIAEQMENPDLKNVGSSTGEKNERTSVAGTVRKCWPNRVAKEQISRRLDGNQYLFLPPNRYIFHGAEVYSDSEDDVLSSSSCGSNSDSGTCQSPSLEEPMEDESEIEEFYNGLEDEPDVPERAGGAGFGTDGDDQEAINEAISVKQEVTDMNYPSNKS
Method in brief: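 Commercial Fluor-de-Lys kit, substrate human p53 379–382 peptide (Arg-His-Lys-Lys(Ac)). Human Sirt1 or Sirt2 was incubated with substrate, NAD+ and compound at 1 mM, also tested at 100 µM. Fluorescence scales with Lys382 deacetylation. Activity is expressed relative to control, mean ± S.E.M. of 3–4 replicates.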

SK-MEL-28 [2] = experiment: Increase in superoxide level in human SK-MEL-28 cells at 100 uM maintained in Locke's solution after 24 hrs by DHE-based fluorescence assay in absence of GF and glucose; format: functional, cell-based
Method in brief: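 SK-MEL-28 cells held 24 h in Locke's balanced saline without glucose or serum, with or without 100 µM compound; antimycin was the positive control. Cells were PBS-washed and labelled at 37 °C with DHE (10 µmol/L, 1% DMSO) in Locke's containing 5 mmol/L pyruvate for 40 min. They were then iced, trypsinized and read by FACS as MFI of 10,000 cells, autofluorescence-corrected; 3–4 separate experiments.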

HeLa = experiment: Cytotoxicity against human HeLa cells assessed as cell death after 48 hrs
UO-31 = experiment: Growth of human UO31 cells assessed as cell growth at 10 uM after 48 hrs by MTT assay; conditions: UO-31, 48 h
HOP-92 = experiment: Growth of human HOP92 cells assessed as cell growth at 10 uM after 48 hrs by MTT assay; conditions: HOP-92, 48 h
OVCAR-4 = experiment: Growth of human OVCAR4 cells assessed as cell growth at 10 uM after 48 hrs by MTT assay; conditions: OVCAR-4, 48 h
A549 = experiment: Growth of human A549/ATCC cells assessed as cell growth at 10 uM after 48 hrs by MTT assay; conditions: A549, 48 h
A498 = experiment: Growth inhibition of human A498 cells assessed as cell growth at 10 uM after 48 hrs by MTT assay; values are per cent of control; conditions: A498, 48 h
ACHN = experiment: Growth inhibition of human ACHN cells assessed as cell growth at 10 uM after 48 hrs by MTT assay; values are per cent of control
HOP-62 = experiment: Growth inhibition of human HOP62 cells assessed as cell growth at 10 uM after 48 hrs by MTT assay; values are per cent of control; conditions: HOP-62, 48 h
SF-295 = experiment: Growth inhibition of human SF295 cells assessed as cell growth at 10 uM after 48 hrs by MTT assay; values are per cent of control; conditions: SF-295, 48 h
HCT-116 = experiment: Growth inhibition of human HCT116 cells assessed as cell growth at 10 uM after 48 hrs by MTT assay; values are per cent of control; conditions: HCT-116, 48 h
OVCAR-5 = experiment: Growth inhibition of human OVCAR5 cells assessed as cell growth at 10 uM after 48 hrs by MTT assay; values are per cent of control; conditions: OVCAR-5, 48 h
[3] = Growth inhibition of human Hs 578T cells assessed as cell growth at 10 uM after 48 hrs by MTT assay; values are per cent of control
HCC 2998 = experiment: Growth inhibition of human HCC2998 cells assessed as cell growth at 10 uM after 48 hrs by MTT assay; values are per cent of control; conditions: HCC 2998, 48 h
Malme-3M = experiment: Growth inhibition of human MALME-3M cells assessed as cell growth at 10 uM after 48 hrs by MTT assay; values are per cent of control
SK-MEL-5 = experiment: Growth inhibition of human SK-MEL-5 cells assessed as cell growth at 10 uM after 48 hrs by MTT assay; values are per cent of control; conditions: SK-MEL-5, 48 h
SK-MEL-28 [4] = experiment: Growth inhibition of human SK-MEL-28 cells assessed as cell growth at 10 uM after 48 hrs by MTT assay; values are per cent of control; conditions: SK-MEL-28, 48 h
[5] = Growth inhibition of human NCI-ADR-RES cells assessed as cell growth at 10 uM after 48 hrs by MTT assay; values are per cent of control

c1cncc(-c2cnn[nH]2)c1
Activity [1]: 88%
Activity (SK-MEL-28 [2]): Active
IC50 (HeLa): 4.7 µM
growth, % of control at 10 µM (UO-31): 76%
growth, % of control at 10 µM (HOP-92): 80.8%
growth, % of control at 10 µM (OVCAR-4): 47.4%
growth, % of control at 10 µM (A549): 101%
growth, % of control at 10 µM (A498): 105%
growth, % of control at 10 µM (ACHN): 111%
growth, % of control at 10 µM (HOP-62): 90.9%
growth, % of control at 10 µM (SF-295): 107%
growth, % of control at 10 µM (HCT-116): 82.4%
growth, % of control at 10 µM (OVCAR-5): 100%
growth, % of control at 10 µM [3]: 118%
growth, % of control at 10 µM (HCC 2998): 77.3%
growth, % of control at 10 µM (Malme-3M): 99%
growth, % of control at 10 µM (SK-MEL-5): 103%
growth, % of control at 10 µM (SK-MEL-28 [4]): 106%
growth, % of control at 10 µM [5]: 71.3%
